≈ marks a conversion by molar mass, not a printed value.
Legend:
[1] = AUC in BALB-nu/nu mouse at 100 mg/kg, po measured after 24 hrs by LC-MS/MS analysis; type: ADME, organism-based; set-up: time < 24 hr, dose 100 mg/kg, route oral; details: plasma
Procedure, shortened: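 Mice dosed orally at 100 mg/kg as a solution in 5% DMSO, 5% Cremophor EL, 15% PEG400, 15% 2-hydroxypropyl-β-cyclodextrin and 60% water.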

[2] = Intrinsic clearance in human liver microsomes at 5 uM by LC/MS/MS analysis; type: ADME; details: read-out: CLH
[3] = Membrane permeability of the compound at pH 6.5 by PAMPA PSR4p assay; type: physicochemical; details: read-out: permeability
HT-29 = experiment: Inhibition of human HT-29 cell growth; type: functional, cell-based
[4] = molecular target: Dual specificity mitogen-activated protein kinase kinase 1 (Homo sapiens, UniProt Q02750, S218E/S222E); experiment: Inhibition of constitutively active MEK1 S218E,S222E mutant (unknown origin) assessed as MAP kinase 2/Erk2-mediated FAM-Erktide phosphorylation using MAP kinase 2/Erk2 as substrate preincubated for 30 mins by IMAP fluorescence polarization assay
Sequence of Dual specificity mitogen-activated protein kinase kinase 1 (Q02750 whole entry S218E/S222E): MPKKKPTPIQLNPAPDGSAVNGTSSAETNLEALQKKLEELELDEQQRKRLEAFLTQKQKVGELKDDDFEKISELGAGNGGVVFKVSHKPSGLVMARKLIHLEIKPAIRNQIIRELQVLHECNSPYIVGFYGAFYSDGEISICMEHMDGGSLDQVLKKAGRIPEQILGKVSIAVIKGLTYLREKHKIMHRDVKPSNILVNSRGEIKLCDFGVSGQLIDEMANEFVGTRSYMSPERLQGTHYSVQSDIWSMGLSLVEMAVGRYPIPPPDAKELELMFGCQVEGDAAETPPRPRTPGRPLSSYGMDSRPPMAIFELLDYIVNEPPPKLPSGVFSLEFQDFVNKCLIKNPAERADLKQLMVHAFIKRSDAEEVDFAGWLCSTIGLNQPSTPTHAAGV

Cytochrome P450 2C9 [5] = molecular target: T1, Cytochrome P450 2C9 (Homo sapiens, UniProt P11712); experiment: Inhibition of CYP2C9 in human liver microsomes using diclofenac as substrate measured after 30 mins preincubation by LC-MS/MS analysis in absence of NADPH; type: ADME
T1 sequence (P11712 whole entry): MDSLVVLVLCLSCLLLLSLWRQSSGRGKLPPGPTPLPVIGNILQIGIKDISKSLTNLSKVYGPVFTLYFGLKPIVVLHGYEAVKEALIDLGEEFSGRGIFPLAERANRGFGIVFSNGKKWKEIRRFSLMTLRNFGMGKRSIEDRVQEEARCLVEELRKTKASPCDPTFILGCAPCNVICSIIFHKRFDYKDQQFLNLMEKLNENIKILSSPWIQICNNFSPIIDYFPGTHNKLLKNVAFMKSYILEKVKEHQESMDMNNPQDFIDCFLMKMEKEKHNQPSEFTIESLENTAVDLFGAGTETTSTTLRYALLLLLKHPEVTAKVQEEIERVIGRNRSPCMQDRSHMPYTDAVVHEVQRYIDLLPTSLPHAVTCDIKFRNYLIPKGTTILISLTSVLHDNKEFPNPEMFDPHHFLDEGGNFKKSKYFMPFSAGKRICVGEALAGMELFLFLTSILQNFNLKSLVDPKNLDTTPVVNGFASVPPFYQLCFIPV
Procedure, shortened: (§1)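 The IC50 is determined after a 30 min preincubation without NADPH.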

Cytochrome P450 3A4 [6] = molecular target: T2, Cytochrome P450 3A4 (Homo sapiens, UniProt P08684); experiment: Inhibition of CYP3A4 in human liver microsomes using midazolam as substrate measured after 30 mins preincubation by LC-MS/MS analysis in absence of NADPH; type: ADME; procedure, shortened: as §1
T2 sequence (P08684 whole entry): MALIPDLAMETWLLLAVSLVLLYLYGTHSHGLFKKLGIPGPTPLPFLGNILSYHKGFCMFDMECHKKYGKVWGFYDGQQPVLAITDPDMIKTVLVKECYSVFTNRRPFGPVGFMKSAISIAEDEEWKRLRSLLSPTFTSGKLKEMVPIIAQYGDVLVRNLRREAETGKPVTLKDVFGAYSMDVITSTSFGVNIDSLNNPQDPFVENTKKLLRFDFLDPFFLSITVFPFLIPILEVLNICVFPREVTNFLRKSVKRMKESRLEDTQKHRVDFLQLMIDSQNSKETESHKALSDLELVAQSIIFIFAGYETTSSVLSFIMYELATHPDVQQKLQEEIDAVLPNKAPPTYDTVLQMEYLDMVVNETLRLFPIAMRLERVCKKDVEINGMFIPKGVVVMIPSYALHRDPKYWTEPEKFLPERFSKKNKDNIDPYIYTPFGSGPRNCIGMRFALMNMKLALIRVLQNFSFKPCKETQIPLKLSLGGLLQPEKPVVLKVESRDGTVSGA

Cytochrome P450 3A4 [7] = molecular target: T2, Cytochrome P450 3A4; experiment: Inhibition of CYP3A4 in human liver microsomes using midazolam as substrate measured after 30 mins preincubation by LC-MS/MS analysis in presence of NADPH; type: ADME
Procedure, shortened: (§2)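 The IC50 is determined after a 30 min preincubation with NADPH.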

Cytochrome P450 2C9 [8] = molecular target: T1, Cytochrome P450 2C9; experiment: Inhibition of CYP2C9 in human liver microsomes using diclofenac as substrate measured after 30 mins preincubation by LC-MS/MS analysis in presence of NADPH; type: ADME; procedure, shortened: as §2
[9] = Bioavailability in BALB-nu/nu mouse at 2.5 mg/kg, iv and 5 mg/kg, po by LC-MS/MS analysis; type: ADME, organism-based; details: in vivo
[10] = Bioavailability in cynomolgus monkey at 2.5 mg/kg, iv and 5 mg/kg, po by LC-MS/MS analysis; type: ADME, organism-based, Macaca fascicularis; details: in vivo
C32 [11] = experiment: Antitumor activity against human C32 cells xenografted in po dosed BALB-nu/nu mouse assessed as tumor growth inhibition administered qd for 11 days; type: functional; details: for ED50: Mus musculus, C32, po, 264 h
Procedure, shortened: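 C32 cells implanted subcutaneously in the right flank of BALB-nu/nu mice, with tumors established before treatment. Compound given orally once daily for 11 days (day 0 to day 10). Tumor size measured twice per week. Values are mean SD, n = 4.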

[12] = Clearance in cynomolgus monkey at 2.5 mg/kg, iv and 5 mg/kg, po by LC-MS/MS analysis; type: ADME, organism-based, Macaca fascicularis; details: in vivo
[13] = Clearance in Crlj:CD rat at 2.5 mg/kg, iv and 5 mg/kg, po by LC-MS/MS analysis; type: ADME, organism-based; details: in vivo
[14] = Dissociation constant, pKa of the compound at 10 mM by spectroscopic titration analysis; type: physicochemical
[15] = Clearance in BALB-nu/nu mouse at 2.5 mg/kg, iv and 5 mg/kg, po by LC-MS/MS analysis; type: ADME, organism-based; details: in vivo
Mus musculus [16] = experiment: Toxicity in po dosed BALB-nu/nu mouse xenografted with human C32 cells assessed as adverse clinical signs administered qd for 11 days; type: organism-based; details: in vivo, 264 h
[17] = Bioavailability in Crlj:CD rat at 2.5 mg/kg, iv and 5 mg/kg, po by LC-MS/MS analysis; type: ADME, organism-based; details: in vivo
[18] = Saturated solubility of the compound in fasted state simulated intestinal fluid after 24 hrs by shaking flask method; type: ADME; details: fasted state simulated intestinal fluid (FaSSIF)
Procedure, shortened: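 Free crystalline form equilibrated for 24 h in FaSSIF, and the saturated concentration was reported.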

Mus musculus [19] = experiment: Toxicity in po dosed BALB-nu/nu mouse xenografted with human C32 cells assessed as body weight administered qd for 11 days; type: organism-based; details: in vivo, 264 h
C32 [20] = experiment: Growth inhibition of human C32 cells harboring B-Raf V600E mutant
[21] = molecular target: RAF proto-oncogene serine/threonine-protein kinase (Homo sapiens, UniProt P04049); experiment: Inhibition of truncated active C-Raf (unknown origin) assessed as MEK1 phosphorylation using inactive MEK1 K97R as substrate after 45 mins
Sequence of RAF proto-oncogene serine/threonine-protein kinase (P04049 whole entry, the tested form may be a part): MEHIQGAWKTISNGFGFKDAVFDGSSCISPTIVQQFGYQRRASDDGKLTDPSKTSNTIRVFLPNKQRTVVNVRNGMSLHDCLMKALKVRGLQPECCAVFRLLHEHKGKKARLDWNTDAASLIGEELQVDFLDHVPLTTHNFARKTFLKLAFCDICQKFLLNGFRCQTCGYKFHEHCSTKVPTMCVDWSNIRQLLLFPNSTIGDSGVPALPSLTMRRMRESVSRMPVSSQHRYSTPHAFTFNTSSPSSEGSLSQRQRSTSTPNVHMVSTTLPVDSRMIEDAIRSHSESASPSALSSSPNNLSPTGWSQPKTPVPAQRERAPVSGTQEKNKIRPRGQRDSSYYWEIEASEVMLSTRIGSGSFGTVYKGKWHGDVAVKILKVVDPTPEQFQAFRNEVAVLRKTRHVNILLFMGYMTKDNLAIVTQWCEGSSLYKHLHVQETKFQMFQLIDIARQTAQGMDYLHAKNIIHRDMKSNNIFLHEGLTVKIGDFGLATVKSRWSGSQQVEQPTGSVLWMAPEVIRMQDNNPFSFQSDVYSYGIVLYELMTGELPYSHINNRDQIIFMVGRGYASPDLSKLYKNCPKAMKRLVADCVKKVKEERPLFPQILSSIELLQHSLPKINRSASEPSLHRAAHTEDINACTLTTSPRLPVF

HCT-116 = experiment: Inhibition of human HCT116 cell growth after 96 hrs by counting kit-8 analysis; type: functional, cell-based; details: HCT-116, 96 h
[22] = Solubility of the compound in fasted state simulated intestinal fluid by LYSA method; type: ADME; details: fasted state simulated intestinal fluid (FaSSIF)
[23] = Supersaturated solubility of the compound in fasted state simulated intestinal fluid after 4 hrs by miniscale dissolution test; type: ADME; details: fasted state simulated intestinal fluid (FaSSIF)

Row | Compound | AUC at 24 h [1] [µM·h] | microsomal CLint at 5 µM [2] [µL/min/mg] | IC50 (HT-29) [nM] | IC50 [4] [nM] | IC50 [21] [nM] | IC50 (HCT-116) [nM] | solubility [22] [µg/mL] | further results
1 | CNS(=O)(=O)[N-]c1cccc(Cc2c(C)c3ccc(OC(=O)N(C)C)cc3oc2=O)c1.[Na+] | 78 |  |  |  |  |  |  | 
2 | CNS(=O)(=O)Nc1cccc(Cc2c(C)c3cc(C)c(OC(=O)N(C)C)cc3oc2=O)c1 | 18 | 17 | 8 | 29 |  |  |  | Papp [3]: 4 ×10⁻⁶ cm/s
3 | CNS(=O)(=O)Nc1cccc(Cc2c(C)c3ccc(OC(=O)N(C)C)cc3oc2=O)c1 |  | 20 | 9 | 110 |  |  |  | IC50 (Cytochrome P450 2C9 [5]): 29000 nM; IC50 (Cytochrome P450 3A4 [6]): 13000 nM; IC50 (Cytochrome P450 3A4 [7]): 5600 nM; IC50 (Cytochrome P450 2C9 [8]): 96000 nM
4 | CNS(=O)(=O)Nc1cccc(Cc2c(C)c3ccc(Oc4ncccn4)cc3oc2=O)c1F | 425 | 6.7 |  | 97 |  |  |  | IC50 (Cytochrome P450 2C9 [5]): 19000 nM; IC50 (Cytochrome P450 3A4 [6]): 26000 nM; bioavailability [9]: 75%; bioavailability [10]: 59%; IC50 (Cytochrome P450 3A4 [7]): 11000 nM; TGI (C32 [11]): 96%; ED50 (C32 [11]): 1.44 mg/kg; clearance [12]: 0.9 mL/min/kg; clearance [13]: 6.6 mL/min/kg; pKa at 10000 µM [14]: 8.86; clearance [15]: 6.8 mL/min/kg; Activity (Mus musculus [16]): Non-toxic; IC50 (Cytochrome P450 2C9 [8]): 19000 nM; bioavailability [17]: 84%; solubility thermodynamic at 24 h [18]: 5.5 µg/mL (≈ 11.7 µM); Activity (Mus musculus [19]): Non-toxic; IC50 (C32 [20]): 57 nM
5 | CNS(=O)(=O)Nc1cccc(Cc2c(C)c3ccc(OC(=O)N(C)C)nc3oc2=O)c1 |  | 3 | 600 | 440 | 2500 | 1100 | 43 (≈ 96.3 µM) | Papp [3]: 3 ×10⁻⁶ cm/s
6 | CNS(=O)(=O)Nc1cccc(Cc2c(C)c3ccc(OC(=O)N(C)C)cc3oc2=O)n1 | 314 | 7 | 73 | 110 | 70 | 270 | 320 (≈ 717 µM) | Papp [3]: 6 ×10⁻⁶ cm/s
7 | CNS(=O)(=O)Nc1cc(Cc2c(C)c3ccc(OC(=O)N(C)C)cc3oc2=O)ccn1 | 134 | 6 | 25 | 99 | 32 | 32 | 55 (≈ 123 µM) | IC50 (Cytochrome P450 2C9 [5]): > 100000 nM; IC50 (Cytochrome P450 3A4 [6]): > 100000 nM; IC50 (Cytochrome P450 3A4 [7]): > 100000 nM; Papp [3]: 7 ×10⁻⁶ cm/s; IC50 (Cytochrome P450 2C9 [8]): > 100000 nM
8 | CNS(=O)(=O)Nc1cncc(Cc2c(C)c3ccc(OC(=O)N(C)C)cc3oc2=O)c1 |  |  | > 10000 | > 50000 | > 50000 | > 10000 | 240 (≈ 538 µM) | 
9 | CNS(=O)(=O)Nc1ccnc(Cc2c(C)c3cc(C)c(OC(=O)N(C)C)cc3oc2=O)c1 |  |  | 5700 | 37000 | 27000 | > 10000 | 425 (≈ 923 µM) | 
10 | CNS(=O)(=O)Nc1nccc(Cc2c(C)c3ccc(Oc4ccccc4)cc3oc2=O)c1F |  |  |  | 76 | 21 | 110 |  | 
11 | CNS(=O)(=O)Nc1nccc(Cc2c(C)c3ccc(Oc4ccccn4)cc3oc2=O)c1F |  |  |  | 190 | 81 | 45 |  | 
12 | CNS(=O)(=O)Nc1nccc(Cc2c(C)c3ccc(Oc4cnccn4)cc3oc2=O)c1F |  |  |  | 650 | 56 | 900 |  | 
13 | CNS(=O)(=O)Nc1cccc(Nc2c(C)c3ccc(Oc4ncccn4)cc3oc2=O)c1 |  |  |  | > 50000 | > 50000 | > 10000 |  | 
14 | CNS(=O)(=O)[N-]c1cccc(Cc2c(C)c3ccc(Oc4ncccn4)cc3oc2=O)c1F.[K+] |  |  |  |  |  |  |  | solubility at 4 h [23]: 12 µg/mL
15 | CNS(=O)(=O)[N-]c1nccc(Cc2c(C)c3ccc(Oc4ncccn4)cc3oc2=O)c1F.[K+] [AVUTOMETINIB POTASSIUM] |  |  |  |  |  |  |  | solubility at 4 h [23]: 57 µg/mL
16 | CNS(=O)(=O)Nc1nccc(Cc2c(C)c3ccc(Oc4ncccn4)cc3oc2=O)c1F [AVUTOMETINIB] | 2830 | 0.5 |  |  | 56 | 40 | 159 (≈ 337 µM) | IC50 (Cytochrome P450 2C9 [5]): 12000 nM; IC50 (Cytochrome P450 3A4 [6]): > 100000 nM; bioavailability [9]: 93%; bioavailability [10]: 82%; IC50 (Cytochrome P450 3A4 [7]): > 100000 nM; TGI (C32 [11]): 118%; ED50 (C32 [11]): 0.09 mg/kg; clearance [12]: 0.1 mL/min/kg; clearance [13]: 0.7 mL/min/kg; pKa at 10000 µM [14]: 7.02; clearance [15]: 1.1 mL/min/kg; Activity (Mus musculus [16]): Non-toxic; IC50 (Cytochrome P450 2C9 [8]): 60000 nM; bioavailability [17]: 66%; solubility thermodynamic at 24 h [18]: 2.7 µg/mL (≈ 5.73 µM); Activity (Mus musculus [19]): Non-toxic; IC50 (C32 [20]): 47 nM
